What was measured:
[1] = Reversal of drug resistance in human A2780 ADR cells expressing P-gp; assay type: functional, cell-based
Outline: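 Cells seeded per well (A2780/ADR 8,000; H69AR 20,000; MDCK II BCRP 3,000) with test compound at 1, 10 or 100 µM solutions added before cells. Daunorubicin (P-gp, MRP1) or SN-38 (BCRP) added to final 10 nM–10 µM. 72 h at 37 °C, then MTT viability read at 570 nm. GI50 from variable-slope nonlinear fits, compared with parental lines; three independent experiments in duplicate.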

[2] = Reversal of Daunorubicin resistance in human A2780 ADR cells assessed as Daunorubicin GI50 at 0.1 uM measured for 72 hrs by MTT assay; assay type: functional
Outline: (§1)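 Reversal assay: resistant lines (A2780/ADR, H69AR, MDCK II BCRP) and parental lines seeded as for MTT assay with modulator solutions of 1, 10 and 100 µM added (final 0.1, 1, 10 µM) and daunorubicin (P-gp, MRP1) or SN-38 (BCRP) at final 10 nM–10 µM. 72 h, MTT read-out; GI50 by variable-slope fit. Resistance factor = resistant/sensitive GI50; potentiation factor = GI50 without/with modulator.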

[3] = test system: H69AR; experiment: Reversal of Daunorubicin resistance in human NCI-H69AR cells assessed as Daunorubicin GI50 at 0.1 uM measured for 72 hrs by MTT assay; assay type: functional; outline: as §1
[4] = Reversal of SN-38 resistance in dog MDCK-II-BCRP cells assessed as SN-38 GI50 at 0.1 uM measured for 72 hrs by MTT assay; assay type: functional; details: Canis lupus familiaris; outline: as §1
[5] = Reversal of SN-38 resistance in dog MDCK-II-BCRP cells assessed as SN-38 GI50 at 1 uM measured for 72 hrs by MTT assay; assay type: functional; details: Canis lupus familiaris; outline: as §1
[6] = Reversal of SN-38 resistance in dog MDCK-II-BCRP cells assessed as SN-38 GI50 at 10 uM measured for 72 hrs by MTT assay; assay type: functional; details: Canis lupus familiaris; outline: as §1
[7] = target: Multidrug resistance-associated protein 1 (Homo sapiens, UniProt P33527); experiment: Inhibition of MRP1 in human NCI-H69AR cells incubated for 180 mins in presence of daunorubicin by flow cytometry analysis; assay type: cell-based
Outline: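 H69AR cells (doxorubicin-selected small cell lung cancer, RPMI-1640/20% FBS), about 60,000 per well, preincubated 15 min with compound (100 nM–100 µM added solutions, in unsupplemented medium), then daunorubicin (30 µM solution added); steady state after 180 min, 37 °C, 5% CO2. Cells resuspended; flow cytometry, 488 nm excitation, FL3 (≥670 nm). Reference inhibitor 75 at 10 µM = 100%; Imax relative to it.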

[8] = target: T1, Broad substrate specificity ATP-binding cassette transporter ABCG2 (Homo sapiens, UniProt Q9UNQ0); experiment: Inhibition of BCRP (unknown origin) expressed in dog MDCK-II cells using pheophorbide A as substrate preincubated for 20 mins followed by substrate addition and measured after 120 mins by flow cytometry analysis; assay type: cell-based
T1 sequence (Q9UNQ0 whole entry): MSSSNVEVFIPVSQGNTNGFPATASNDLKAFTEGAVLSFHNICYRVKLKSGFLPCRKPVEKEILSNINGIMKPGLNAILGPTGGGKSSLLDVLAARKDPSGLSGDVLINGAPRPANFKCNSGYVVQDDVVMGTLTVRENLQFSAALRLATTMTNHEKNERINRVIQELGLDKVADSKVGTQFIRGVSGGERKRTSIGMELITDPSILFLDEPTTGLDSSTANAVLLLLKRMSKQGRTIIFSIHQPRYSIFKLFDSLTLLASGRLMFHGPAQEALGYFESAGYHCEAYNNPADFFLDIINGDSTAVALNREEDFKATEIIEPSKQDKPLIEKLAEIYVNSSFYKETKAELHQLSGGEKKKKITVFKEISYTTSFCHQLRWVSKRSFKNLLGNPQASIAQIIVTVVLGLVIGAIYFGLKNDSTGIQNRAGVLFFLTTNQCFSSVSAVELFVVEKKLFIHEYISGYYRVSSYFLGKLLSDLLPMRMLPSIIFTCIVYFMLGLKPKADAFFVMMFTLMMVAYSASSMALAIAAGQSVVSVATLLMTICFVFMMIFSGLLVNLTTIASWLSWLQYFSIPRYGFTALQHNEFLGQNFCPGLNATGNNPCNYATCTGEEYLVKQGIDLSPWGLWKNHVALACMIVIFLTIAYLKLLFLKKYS
Outline: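 MDCK II cells transfected with human wild-type BCRP cDNA C-terminally fused to GFP, grown in DMEM/10% FBS. About 45,000 cells per well preincubated 20 min at 37 °C, 5% CO2 with compound (100 nM–100 µM added solutions), then pheophorbide A (5 µM solution added) for 120 min to steady state. Resuspended; flow cytometry, 488 nm excitation, FL3 (≥670 nm); GFP in FL1. Reference inhibitor 24 at 10 µM = 100%.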

[9] = test system: MDCK-II; experiment: Antiproliferative activity against dog MDCK-II cells assessed as reduction in cell viability measured for 72 hrs bt MTT assay; assay type: functional; details: Canis lupus familiaris
[10] = test system: P-gp (ABCB1); experiment: Therapeutic index, ratio of GI50 for antiproliferative activity against human A2780 ADR cells to IC50 for inhibition of P-gp (unknown origin); assay type: toxicity, cell-based
Outline: (§2)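 Ratio of MTT-assay GI50 to transport-inhibition IC50, both in the resistant line. GI50 comes from 72 h exposure at 37 °C to dilutions up to 1000 µM, with medium as 100% and 10% DMSO as 0% viability. IC50 comes from calcein AM (A2780/ADR), daunorubicin (H69AR) or pheophorbide A (MDCK II BCRP) accumulation.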

[11] = test system: MRP1; experiment: Therapeutic index, ratio of GI50 for antiproliferative activity against human NCI-H69AR cells to IC50 for inhibition of MRP1 in human NCI-H69AR cells; assay type: toxicity, cell-based; outline: as §2
[12] = Potentiation factor, ratio of GI50 for SN-38 resistant dog MDCK-II-BCRP cells expressing BCRP cells to GI50 for reversal of SN-38 resistance in dog MDCK-II-BCRP cells assessed as SN-38 GI50 at 1 uM (reference value: 1 uM); assay type: functional, Canis lupus familiaris; outline: as §1
[13] = Potentiation factor, ratio of GI50 for SN-38 resistant dog MDCK-II-BCRP cells expressing BCRP cells to GI50 for reversal of SN-38 resistance in dog MDCK-II-BCRP cells assessed as SN-38 GI50 at 10 uM (reference value: 1 uM); assay type: functional, Canis lupus familiaris; outline: as §1
[14] = test system: H69AR; experiment: Sensitization of human NCI-H69AR cells expressing MRP1 assessed as maximal sensitivity at 10 uM relative to control; assay type: functional
Outline: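 Resistant lines were exposed to daunorubicin (A2780/ADR, H69AR) or SN-38 (MDCK II BCRP) over 10 nM–10 µM final, with or without modulator, for 72 h. Viability was read by MTT. Potentiation factor is GI50 without modulator over GI50 with modulator. Maximal sensitization is pf at 10 µM divided by the native resistance factor, in percent.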

[15] = Sensitization of dog MDCK-II-BCRP cells expressing BCRP assessed as maximal sensitivity at 10 uM relative to control

Chain of Multidrug resistance-associated protein 1 (P33527 whole entry): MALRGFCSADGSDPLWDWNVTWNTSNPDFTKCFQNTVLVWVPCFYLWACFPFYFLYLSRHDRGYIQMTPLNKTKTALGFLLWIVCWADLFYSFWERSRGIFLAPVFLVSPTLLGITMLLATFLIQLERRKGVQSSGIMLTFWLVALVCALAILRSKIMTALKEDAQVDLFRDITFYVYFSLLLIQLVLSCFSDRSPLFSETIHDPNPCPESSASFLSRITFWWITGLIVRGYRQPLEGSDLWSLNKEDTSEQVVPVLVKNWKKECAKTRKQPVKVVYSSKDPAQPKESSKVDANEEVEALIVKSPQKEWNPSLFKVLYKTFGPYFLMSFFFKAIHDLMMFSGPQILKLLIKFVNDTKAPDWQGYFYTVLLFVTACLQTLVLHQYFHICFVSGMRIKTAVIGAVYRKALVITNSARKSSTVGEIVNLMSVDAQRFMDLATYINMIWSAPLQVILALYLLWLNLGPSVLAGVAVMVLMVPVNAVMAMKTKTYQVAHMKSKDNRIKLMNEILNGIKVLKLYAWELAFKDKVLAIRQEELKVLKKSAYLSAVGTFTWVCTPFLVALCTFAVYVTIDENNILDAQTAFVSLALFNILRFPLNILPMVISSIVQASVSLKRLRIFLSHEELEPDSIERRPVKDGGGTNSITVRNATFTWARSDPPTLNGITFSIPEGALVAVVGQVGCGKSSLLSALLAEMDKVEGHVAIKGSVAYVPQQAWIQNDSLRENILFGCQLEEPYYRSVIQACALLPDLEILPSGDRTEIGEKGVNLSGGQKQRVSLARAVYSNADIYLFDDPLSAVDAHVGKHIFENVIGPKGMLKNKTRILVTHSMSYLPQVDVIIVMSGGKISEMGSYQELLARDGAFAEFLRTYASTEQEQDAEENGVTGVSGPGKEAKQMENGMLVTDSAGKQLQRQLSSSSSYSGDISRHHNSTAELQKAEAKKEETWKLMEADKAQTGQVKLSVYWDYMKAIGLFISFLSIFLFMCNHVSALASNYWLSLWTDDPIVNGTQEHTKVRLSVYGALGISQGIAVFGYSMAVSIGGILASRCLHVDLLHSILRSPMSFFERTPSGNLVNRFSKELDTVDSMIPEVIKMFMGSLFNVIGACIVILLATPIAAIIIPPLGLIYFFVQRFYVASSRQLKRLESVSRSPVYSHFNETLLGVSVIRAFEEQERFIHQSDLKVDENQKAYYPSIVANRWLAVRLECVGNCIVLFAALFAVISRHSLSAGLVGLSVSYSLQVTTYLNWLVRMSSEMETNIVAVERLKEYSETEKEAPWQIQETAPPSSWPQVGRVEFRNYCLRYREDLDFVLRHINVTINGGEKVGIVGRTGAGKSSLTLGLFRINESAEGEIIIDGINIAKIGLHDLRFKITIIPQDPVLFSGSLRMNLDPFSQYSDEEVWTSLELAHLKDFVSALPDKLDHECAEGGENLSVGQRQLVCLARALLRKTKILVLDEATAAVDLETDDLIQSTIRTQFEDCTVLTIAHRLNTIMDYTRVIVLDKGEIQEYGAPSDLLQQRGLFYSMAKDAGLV

Compound: N#Cc1cn(CCCc2ccccc2)c2c(N3CCN(CCc4c[nH]c5ccccc45)CC3)ncnc12
- EC50 [1]: 563 nM
- GI50 [2]: 286 nM
- GI50 [3]: 2100 nM
- GI50 [4]: 916 nM
- GI50 [5]: 211 nM
- GI50 [6]: 61 nM
- IC50 [7]: 501 nM
- IC50 [8]: 1690 nM
- GI50 [9]: 37200 nM
- selectivity ratio [10]: 9.4
- selectivity ratio [11]: 303
- PF [12]: 8.1
- PF [13]: 28
- Activity [14]: 81%
- Activity [15]: 140%

Source: ChEMBL document CHEMBL5260824, “9-Deazapurines as Broad-Spectrum Inhibitors of the ABC Transport Proteins P-Glycoprotein, Multidrug Resistance-Associated Protein 1, and Breast Cancer Resistance Protein” (J Med Chem, 2017)
